TPT1 inh: blocks Candida albicans tRNA 2'-phosphotransferase. inhibition, % at 5 µM. recombinant caTPT1, FP RNA substrate dephosphorylation. AID 1962. 0.81% of 300,000 active;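 active = inhibition above the mean of all tested compounds plus 3 SD, set per screening campaign, cut at about 24% in these data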;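 also: plate controls were DMSO alone for no effect and ferristatin control at 100 nM for full effect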
CSN deneddyl inh: CSN deneddylation inhibition. Q92905. Purified CSN, SCF-Nedd8-OG deneddylation, fluorescence polarization. inhibition, % at 12.5 µM. 0.38% of 360,000 active. AID 651999;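 active = pattern-corrected inhibition above about 35%, with an unprinted fluorescence ratio check between 0.5 and 1.5, limit read from the data, passing the limit was not always enough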;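 also: 0% = enzyme with substrate and 100% = substrate without enzyme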
Target sequence (Q92905 whole entry, looked up, one chain of several): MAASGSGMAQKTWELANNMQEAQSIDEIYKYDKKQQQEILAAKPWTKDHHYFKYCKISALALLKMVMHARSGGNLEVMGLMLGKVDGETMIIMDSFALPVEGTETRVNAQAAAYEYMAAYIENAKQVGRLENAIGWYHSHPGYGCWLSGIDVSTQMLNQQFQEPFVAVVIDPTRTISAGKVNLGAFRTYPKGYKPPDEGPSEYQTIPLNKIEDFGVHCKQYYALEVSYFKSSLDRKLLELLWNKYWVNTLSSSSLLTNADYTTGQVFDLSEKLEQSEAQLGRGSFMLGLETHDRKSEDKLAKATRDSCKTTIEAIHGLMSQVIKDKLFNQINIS
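Test system: Human Csn5 produced in HEK293T cells | Compound: 12.5 µM single point | Times: 90 min, room temperature | Signal: Fluorescence polarization readout | Read-out basis: % inhibition of substrate cleavage by Csn5 | Controls: no-enzyme wells high, enzyme-with-substrate wells low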
Rpn11 inh: inhibitors of human proteasome Rpn11; 0.59% of 360,000 active; inhibition, % at 20 µM; human 26S proteasome, Ub4-pepOG fluorescence polarization; 20S core pre-blocked with epoxomicin; AID 588493;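 active = inhibition at 20 µM, scaled to each plate's controls, above about 33%, limit read from the data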
SENP1 FRET inh: blocks the human SENP1 SUMO protease catalytic domain; Q9P0U3; recombinant SENP1 catalytic domain, CyPet-SUMO1-YPet FRET cleavage; inhibition, % at 10 µM; 0.21% of 360,000 active;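 active = inhibition at least 30% at 10 µM, raw YFP signal under a set limit, fluorescence ratio 0.5 to 1.5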;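 also: 0% = enzyme with DMSO and 100% = no enzyme wells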
Target sequence (Q9P0U3 419-644 limits assumed): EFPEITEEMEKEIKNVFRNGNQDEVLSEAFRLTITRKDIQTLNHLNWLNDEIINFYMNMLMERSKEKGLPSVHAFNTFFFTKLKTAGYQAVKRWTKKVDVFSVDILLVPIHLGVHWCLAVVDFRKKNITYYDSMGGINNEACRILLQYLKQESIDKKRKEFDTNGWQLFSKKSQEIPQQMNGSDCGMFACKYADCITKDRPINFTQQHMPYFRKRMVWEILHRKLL
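Assay system – human recombinant His6-tagged SENP1 catalytic domain enzyme · Input – SENP1 enzyme, 20 pM final · Buffer or medium – Tris pH 8 buffer plus EDTA, NaCl, BME, BSA, NP40, catalase · Schedule – 50 min reaction at room temperature · Technique – FRET read of cyan and yellow fluorescence · Control set – no-enzyme wells low, DMSO-plus-enzyme wells high control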
HNF4A DNA FP: change in binding of human HNF4 alpha to DNA; HNF4a-FITC DNA binding, fluorescence polarization, 1 h; 0.3% of 360,000 active; activity change, % at 10 µM; P41235; in the data active = activity change above about 30%, passing the limit was not always enough
caTPT1 confirm: TPT1 (C. albicans) inhibition, confirmation | shares compounds with TPT1 inh | recombinant caTPT1, fluorescence polarization, RNase T1 coupled | inhibition, % at 5 µM | 74% of 2,400 active | AID 2149;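 active = inhibition above the primary screen limit, the mean inhibition of all tested compounds plus 3 SD, cut at about 25% in these data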
RNase T1 inh: blocks Aspergillus oryzae RNase T1, a TPT1 counter-screen | shares compounds with TPT1 inh | RNase T1 cleavage, fluorescence polarization, 1536-well | inhibition, % at 5 µM | 83% of 2,400 active;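 active = inhibition above the solvent-only control well mean plus 3 SD, limit set per screening run, cut at about 23% in these data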;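 also: plate controls were DMSO wells with enzyme for no effect and wells without RNase T1 for full effect; inhibitors block cleavage so intact labeled substrate keeps polarization high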
Target sequence (P00651 whole entry, looked up): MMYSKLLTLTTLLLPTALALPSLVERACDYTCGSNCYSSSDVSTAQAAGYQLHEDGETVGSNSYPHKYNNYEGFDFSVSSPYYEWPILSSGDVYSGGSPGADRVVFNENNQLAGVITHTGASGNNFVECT
An asterisk follows results filed as active; x = not tested or not shown. Rows were chosen to be rich in hits. Some 1.6% of all compounds tested hit in one or more screens of this group.

SMILES | TPT1 inh | CSN deneddyl inh | Rpn11 inh | SENP1 FRET inh | HNF4A DNA FP | caTPT1 confirm | RNase T1 inh
CC(=O)Oc1cccc(N2C(=O)c3cccc4c([N+](=O)[O-])ccc(c34)C2=O)c1 | 43* | -6 | -14 | -23 | -17 | 43* | 59*
CCC(C)(C(=O)NC1CCCCC1)N(C(=O)Cc1cccs1)c1ccccc1 (centres undefined) | 68* | 1 | -2 | -1 | 0 | 3 | 8
C=CC(C)N1C(=O)S/C(=C\c2ccc(N3CCOCC3)cc2C)C1=O (centres undefined) | 32* | 7 | -28 | -30 | 17 | 57* | 64*
COc1cccc(-c2cc3c(c4c2ccn4C)C2CCC3C2)c1 (centres undefined) | x | -1 | 24 | -48 | 5 | x | x
C=CCN1C(=O)N/C(=C/c2ccc(N3CCOCC3)o2)C1=O | 29* | x | x | x | x | 105* | 113*
CCOc1ccc(Nc2ncnc3c2cnn3C)cc1 | -3 | 0 | -2 | 0 | -3 | x | x
O=C(Nc1nccs1)c1ccc(N2C(=O)C3CCCCC3C2=O)cc1 (centres undefined) | 65* | 5 | 5 | 1 | -5 | 5 | 11
Cc1ccc(NC(=O)CSc2nnc(-c3ccoc3C)n2CCCN(C)C)cc1Cl | 3 | -1 | -1 | 1 | 0 | x | x
C=CCN1C(=O)c2cccc3c(N4CCCCC4)ccc(c23)C1=O | 64* | -66 | 6 | -27 | -22 | 41* | 57*
CC(C)N1CCc2c(sc(NC(=O)c3ccc(C(=O)c4ccccc4)cc3)c2C(N)=O)C1 | 35* | 9 | 24 | -74 | 7 | 31* | 48*
Cc1ccc(C)c(NC(=S)NCc2cccs2)c1 | -3 | -10 | -6 | 0 | 2 | x | x
CCCOc1ccc(NC(=O)C2CC(=O)N/C(=N/N=C(C)/C=C/c3ccc(N(C)C)cc3)S2)cc1 (centres undefined) | 15 | 3 | x | -26 | 10 | x | x
O=C(CCN1Cc2ccccc2C1)c1ccc2c(c1)OCCO2 | 2 | -2 | 26 | 1 | 7 | x | x
CC[C@H](C)/C=C(C)/C=C/C(=O)Cc1cc(O)c(C)c(O)c1C=O | 34* | 34 | 39 | -18 | 36 | 31* | 41*
CCCC[C@@H]1CNCCN1CCc1cccc(F)c1 | -3 | 5 | -4 | -1 | 2 | x | x
Nc1c(C(=O)c2ccc(Cl)cc2)sc2nsc(SCCN3CCOCC3)c12 | 41* | 38* | x | -38 | 55 | 57* | 69*
O=C(Nc1ccc(F)cc1)c1ccc(NC(=O)C2CCCO2)cc1 (centres undefined) | 0 | 6 | 0 | 2 | -1 | x | x
COc1cc(C=Cc2nnc3c4ccccc4cnn23)cc(OC)c1OC | x | 7 | -13 | 1 | -2 | x | x
CC1Sc2ccc(S(=O)(=O)N3CCC(C(=O)NCC(C)c4ccccc4)CC3)cc2NC1=O (centres undefined) | -2 | -2 | -5 | -1 | 0 | x | x
Cc1nn2c(-c3ccncc3)ccnc2c1Br | -2 | -1 | -5 | 0 | 4 | x | x
c1ccc(C2Oc3ccccc3C3CC(c4cccs4)=NN32)cc1 (centres undefined) | 49* | 15 | x | -47 | 20 | 57* | 69*
CC1(Cc2ccc(Cl)cc2)C(=O)Nc2c(Cl)ccc(Cl)c21 (centres undefined) | x | -2 | 4 | 0 | 0 | x | x
COc1cc(/C=C2\C(=O)ON=C2c2ccccc2)cc(Cl)c1O | 35* | 2 | 17 | 14 | -2 | 123* | 128*
COc1cc(C2C(C#N)=C(N)N(c3ccc(F)cc3)C3=C2S(=O)(=O)CC3)ccc1O (centres undefined) | 32* | 13 | 31 | -9 | 15 | 13 | 26*
CCN(CC)C1CCN(C(=O)c2cc(COc3ccc(-n4cncn4)cc3)on2)C1 (centres undefined) | 1 | -1 | -23 | -1 | 2 | x | x
SMILES | TPT1 inh | CSN deneddyl inh | Rpn11 inh | SENP1 FRET inh | HNF4A DNA FP | caTPT1 confirm | RNase T1 inh
COc1cc2nc(/C=C/c3ccc(N(C)C)cc3)sc2cc1SC | 155* | 121 | x | -28 | 132 | 153* | 138*
NC(=O)c1c(NC(=O)C2c3ccccc3Oc3ccccc32)sc2c1CCCCC2 | 27* | 18 | 39 | -37 | -5 | 14 | 22*
NC(=O)c1c(NC(=O)C2COc3ccccc3O2)sc2c1CCN(Cc1ccccc1)C2 (centres undefined) | 67* | 29 | x | -37 | 57 | 70* | 85*
O=S(=O)(NCCc1ccc2c(c1)OCCO2)c1cccs1 | 26* | 11 | 17 | 13 | 24 | 20 | 27*
CN(C)/N=C/c1ccc([N+](=O)[O-])cc1[N+](=O)[O-] | -7 | 16 | 6 | 2 | -3 | x | x
Cc1cccc(N2CCN(C(=O)c3ccc4nccnc4c3)CC2C)c1 (centres undefined) | x | 3 | 5 | -9 | 3 | x | x
COc1cc(/C=C/C(=O)c2c(O)cc(C)oc2=O)cc(OC)c1O | 37* | 4 | -13 | 4 | 0 | 8 | 17
O=C(O)C1C2CC(C(Br)C2Br)C1C(=O)O (centres undefined) | x | 2 | 0 | 0 | 3 | x | x
CCc1ccc(/C(C)=N/NC(=O)CNC(=O)/C=C/c2ccccc2OC)cc1 | 0 | 1 | 2 | 0 | 1 | x | x
CCCCC(=O)N(C)c1c(CC)nc2c(OCc3cccc(Cl)c3)cccn12 | x | -2 | 0 | -2 | -4 | x | x
CCN1C(=O)/C(=C\N2CCN(C(=O)c3ccco3)CC2)SC1=S | 5 | 2 | 3 | -1 | -6 | x | x
Cc1cccc2cc(/C=N/Nc3ccc(C(=O)O)cc3)c(Cl)nc12 | 25* | 4 | 32 | -36 | 11 | 42* | 54*
CCc1nn(C(C)C(=O)NCc2cccc(Cl)c2)c(=O)c2cc3occc3n12 (centres undefined) | 0 | 1 | 6 | 0 | 3 | x | x
COc1cccc(C2C(C#N)=C(N)Oc3cc(C)n(Cc4ccco4)c(=O)c32)c1 (centres undefined) | 4 | 23 | 34 | 6 | 2 | x | x
COc1ccc(/C=C2\SC(=O)N(CCCC(=O)Nc3ccc(C(=O)O)cc3)C2=O)cc1OC | -2 | 0 | 5 | -6 | -2 | x | x
N#CC1=C(N)Oc2cc(N)ccc2C1c1ccc(F)cc1 (centres undefined) | 1 | 4 | 9 | -23 | 0 | x | x
COCCCNC(=O)N1c2ccccc2Sc2ccccc21 | 25* | 1 | -6 | 0 | -1 | 10 | 16
Cc1ccccc1-n1c(C)cc(/C=N/Nc2ccc([N+](=O)[O-])cn2)c1C | 38* | 6 | 22 | 7 | 11 | 41* | 56*
COc1ccc(C(=O)N/N=C/c2sc3ccccc3c2O)cc1 | 139* | 104 | x | -26 | 126 | 145* | 135*

From PubChem BioAssay
